Active and inactive are the calls of the source. The rule behind the calls is not given here.
Experiments:
[1] = Induction of nitric oxide release in phosphate buffered saline up to 20 days by Griess reagent test; type: physicochemical; parameters: concentration or dose not given beside the values; settings: buffer, 480 h
Method in brief: (§1)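 Nitrosated compound was stirred in 1X PBS at 0.0125 M (0.0250 M NO) at room temperature. Aliquots were taken hourly to 12 h, every 4 h to 24 h, every 8 h to 48 h, then every 24 h. Aliquots were centrifuged and triplicate supernatants mixed with Griess reagent for 5 min. Absorbance at 550 nm was plotted against time.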

[2] = Nitrosation of the compound in glacial acetic acid/tetrahydrofuran after 5 to 8 hrs by IR spectroscopy analysis; type: physicochemical
HASMC [3] = test: Induction of nitric oxide release in HASMC at 5 to 20 uM after 60 mins by DAF-FM DA assay; type: functional, cell-based; settings: Homo sapiens
[4] = Half life of the compound; type: physicochemical; method in brief: as §1
HASMC [5] = test: Antiproliferative activity against HASMC using calcein AM and ethidium homodimer-1 at <= 20 uM by LIVE/DEAD assay; type: functional, cell-based; settings: Homo sapiens
Method in brief: (§2)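 HASMCs in black plates were exposed for 96 h to compound at 0.1–20 µM in medium with 1% DMSO. Floating dead cells were pelleted, washed in PBS and returned to their wells. Cells were stained with Eth-1 (0.5 µM) and calcein AM (0.25 µM) for 45 min at room temperature, then read at ex/em 495/530 and 528/645 nm. Triplicate; t-test versus vehicle.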

HASMC [6] = test: Antiproliferative activity against HASMC at <= 20 uM after 96 hrs by MTT assay; type: functional, cell-based; settings: Homo sapiens
Method in brief: (§3)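 Serum-starved HASMCs (3000–3500 cells/well) received compound in complete SMC medium (2% FBS) with 1% DMSO at 0.1, 1, 5, 10 or 20 µM for 48 h. Fresh medium was then added and cells grew a further 48 h (96 h total). MTT 4–6 h at 37 °C, solubilized, A570 as % of medium-only control; 1% DMSO vehicle; triplicate; t-test versus vehicle.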

[7] = Toxicity in HASMC assessed as cell viability at 10 uM after 96 hrs by MTT assay relative to control; type: cell-based; settings: human, HASMC cells; read-out: Activity; method in brief: as §3
[8] = Toxicity in HASMC assessed as cell viability at 1 uM after 96 hrs by MTT assay relative to control; type: cell-based; settings: human, HASMC cells; read-out: Activity; method in brief: as §3
[9] = Toxicity in HASMC assessed as cell viability at 5 uM after 96 hrs by MTT assay relative to control; type: cell-based; settings: human, HASMC cells; read-out: Activity; method in brief: as §3
[10] = Toxicity in HASMC assessed as cell viability at 20 uM after 96 hrs by MTT assay relative to control; type: cell-based; settings: human, HASMC cells; read-out: Activity; method in brief: as §3
[11] = Toxicity in HASMC assessed as cell viability at 0.1 uM after 96 hrs by MTT assay relative to control; type: cell-based; settings: human, HASMC cells; read-out: Activity; method in brief: as §3
HASMC [12] = test: Toxicity in HASMC assessed as cell viability using calcein AM and ethidium homodimer-1 by LIVE/DEAD assay; type: cell-based; settings: human; method in brief: as §2
[13] = Nitrosation of the compound in glacial acetic acid/tetrahydrofuran after 24 to 48 hrs by IR spectroscopy analysis; type: physicochemical
HASMC [14] = test: Antiproliferative activity against HASMC using calcein AM and ethidium homodimer-1 at 20 uM by LIVE/DEAD assay in presence of S-2-amino-6-boronic acid; type: functional, cell-based; settings: Homo sapiens
Method in brief: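 HASMCs in black plates were induced with LPS/IFN-γ for 6 h, then given 20 µM donor plus 5 mM ABH for two 48 h periods. Detached cells were pelleted, washed and returned to their wells. Staining used ethidium homodimer-1 (0.5 µM) and calcein AM (0.25 µM) for 45 min at room temperature. Live cells were read at 495/530 nm and dead cells at 528/645 nm.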

HASMC [15] = test: Induction of nitric oxide release in HASMC at 20 uM after 60 mins by DAF-FM DA assay in presence of S-2-amino-6-boronic acid; type: functional, cell-based; settings: Homo sapiens
Method in brief: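 After LPS/IFN-γ induction (6 h), HASMCs were treated with 20 µM donor plus 5 mM ABH over 96 h. Cells were then loaded with DAF-FM DA (10 µM) for 60 min at room temperature in the dark, washed three times, left to de-esterify, and read at ex/em 495/515 nm.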

HASMC [16] = test: Antiproliferative activity against HASMC at 20 uM after 96 hrs by MTT assay; type: functional, Homo sapiens; method in brief: as §3
HASMC [17] = test: Antiproliferative activity against HASMC at 20 uM after 96 hrs by MTT assay in presence of S-2-amino-6-boronic acid; type: functional, cell-based; settings: Homo sapiens
Method in brief: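 HASMCs were induced with LPS (50 µg/mL) and IFN-γ (50 ng/mL) for 6 h at 37 °C. Cytokines were removed and cells were treated with 5 mM ABH plus donor (20 µM) in SMC medium for 48 h at 37 °C. A second dose was added, followed by a further 48 h. Readout was MTT absorbance at 570 nm.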

[18] = Nitrosation of the compound in glacial acetic acid/tetrahydrofuran after 24 to 48 hrs by IR spectroscopy analysis in presence of glutathione; type: physicochemical
[19] = Induction of nitric oxide release in phosphate buffered saline up to 20 days by Griess reagent test in presence of glutathione; type: physicochemical; settings: buffer, 480 h
Method in brief: (§4)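 The same protocol was used in 1X PBS containing 5 mM reduced glutathione: donor at 0.0125 M, room temperature, timed aliquots over about 20 days. Supernatants were mixed with Griess reagent and absorbance read at 550 nm; no new calibration was needed.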

[20] = Half life of the compound in presence of glutathione; type: physicochemical; settings: gsh; method in brief: as §4
[21] = Nitrosation of the compound in glacial acetic acid/tetrahydrofuran after 5 to 8 hrs by IR spectroscopy analysis in presence of glutathione; type: physicochemical
HASMC [22] = test: Antiproliferative activity against HASMC at 1 mM after 96 hrs by MTT assay; type: functional; settings: Homo sapiens
Method in brief: (§5)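 HASMCs at passage six or later were seeded at 3000–3500 cells/well, attached 16–24 h at 37 °C, then serum-starved 24–48 h. iNOS was induced with LPS (50 µg/mL) plus IFN-γ (50 ng/mL) for 6 h at 37 °C. ABH was then given in SMC medium at 1, 10, 100 µM, 1.0 and 5.0 mM over two 48 h feeds. MTT absorbance was read at 570 nm; duplicate determinations.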

HASMC [23] = test: Antiproliferative activity against HASMC at 5 mM after 96 hrs by MTT assay; type: functional; settings: Homo sapiens; method in brief: as §5
HASMC [24] = test: Induction of nitric oxide release in HASMC at 0.001 to 5 mM after 60 mins by DAF-FM DA assay; settings: Homo sapiens
HASMC [25] = test: Induction of cell proliferation in HASMC at 0.1 to 5 uM after 96 hrs by MTT assay; type: cell-based; settings: human

| Activity [1] [%] | half-life [4] [h] | Compound | Activity (HASMC [3]) | Activity (HASMC [5]) | Activity (HASMC [6]) | viability at 96 h, 10 µM [7] [%] | viability at 96 h, 1 µM [8] [%] | viability at 96 h, 5 µM [9] [%] | viability at 96 h, 20 µM [10] [%] | viability at 96 h, 0.1 µM [11] [%] | Activity (HASMC [12]) | also measured |
| --- | --- | --- | --- | --- | --- | --- | --- | --- | --- | --- | --- | --- |
| 2.48 | 87 | CCCCCCCN(N=O)c1ccc([N+](=O)[O-])c(N(CCCCCCC)N=O)c1 | Active | Active | Active | – | – | – | – | – | – | Activity [2]: 100% |
| – | – | CCCCCCCNc1cccc(NCCCCCCC)c1[N+](=O)[O-] | – | – | – | 81 | 80 | 82 | 80 | 81.6 | Non-toxic | – |
| 2.63 | 83 | CCCCCCCCN(N=O)c1ccc([N+](=O)[O-])c(N(CCCCCCCC)N=O)c1 | Active | Active | Active | – | – | – | – | – | – | Activity [2]: 100% |
| – | – | CCCCCCCCCNc1ccc([N+](=O)[O-])c(NCCCCCCCCC)c1 | – | – | – | 84.5 | 86.3 | 86 | 86 | 87 | Non-toxic | – |
| 1.85 | 140 | CCCCCCN(N=O)c1cccc(N(CCCCCC)N=O)c1[N+](=O)[O-] | Active | Active | Active | – | – | – | – | – | – | Activity [13]: 100%; inhibition (HASMC [14]): Active; Activity (HASMC [15]): Active; Activity (HASMC [16]): 18%; inhibition (HASMC [17]): Active |
| – | – | CCCCCCCNc1ccc([N+](=O)[O-])c(NCCCCCCC)c1 | – | – | – | 86 | 87 | 87.6 | 85.6 | 88.3 | Non-toxic | – |
| 2.13 | 93 | CCCCCCCCN(N=O)c1cccc(N(CCCCCCCC)N=O)c1[N+](=O)[O-] | Active | Active | Active | – | – | – | – | – | – | Activity [13]: 100%; Activity [18]: 100%; Activity [19]: 1.32%; half-life [20]: 123 h |
| – | – | CCCCCCCCNc1ccc([N+](=O)[O-])c(NCCCCCCCC)c1 | – | – | – | 84 | 89.6 | 87.2 | 85.4 | 84.6 | Non-toxic | – |
| 2.32 | 80 | CCCCCCCCCN(N=O)c1cccc(N(CCCCCCCCC)N=O)c1[N+](=O)[O-] | Active | – | – | – | – | – | – | – | – | Activity [13]: 100% |
| 2.83 | 69 | CCCCCCCCCN(N=O)c1ccc([N+](=O)[O-])c(N(CCCCCCCCC)N=O)c1 | Active | Active | Active | – | – | – | – | – | – | Activity [19]: 1.29%; Activity [2]: 100%; Activity [21]: 100%; half-life [20]: 109 h |
| – | – | N[C@@H](CCCCB(O)O)C(=O)O | – | – | – | – | – | – | – | – | – | inhibition at 1000 µM (HASMC [22]): 35%; inhibition at 5000 µM (HASMC [23]): 48%; Activity (HASMC [24]): Active |
| – | – | CCCCCCCCCCNc1ccc([N+](=O)[O-])c(NCCCCCCCCCC)c1 | – | – | – | 84 | 87.4 | 88 | 84 | 89 | Non-toxic | – |
| – | – | CCCCCCCCCCNc1cccc(NCCCCCCCCCC)c1[N+](=O)[O-] | – | – | – | 69 | 75.5 | 70 | 65 | 76.8 | Toxic | – |
| – | – | CCCCCCCCNc1cccc(NCCCCCCCC)c1[N+](=O)[O-] | – | – | – | 83.2 | 89.7 | 82.9 | 82.8 | 86.2 | Non-toxic | – |
| 2.02 | 126 | CCCCCCCN(N=O)c1cccc(N(CCCCCCC)N=O)c1[N+](=O)[O-] | inactive | Active | Active | – | – | – | – | – | – | Activity (HASMC [25]): Toxic; Activity [13]: 100% |
| – | – | CCCCCCNc1ccc([N+](=O)[O-])c(NCCCCCC)c1 | – | – | – | 85.9 | 86.1 | 84 | 87 | 85.1 | Non-toxic | – |
| 2.34 | 105 | CCCCCCN(N=O)c1ccc([N+](=O)[O-])c(N(CCCCCC)N=O)c1 | Active | Active | Active | – | – | – | – | – | – | inhibition (HASMC [14]): Active; Activity [19]: 0.84%; Activity [2]: 100%; Activity (HASMC [15]): Active; Activity (HASMC [16]): 23%; inhibition (HASMC [17]): Active; Activity [21]: 100%; half-life [20]: 126 h |
| 2.6 | 62 | CCCCCCCCCCN(N=O)c1cccc(N(CCCCCCCCCC)N=O)c1[N+](=O)[O-] | Active | – | – | – | – | – | – | – | – | Activity [13]: 100%; Activity [18]: 100%; Activity [19]: 1.9%; half-life [20]: 108 h |
| 3 | 60 | CCCCCCCCCCN(N=O)c1ccc([N+](=O)[O-])c(N(CCCCCCCCCC)N=O)c1 | Active | Active | Active | – | – | – | – | – | – | Activity [2]: 100% |
| – | – | CCCCCCCCCNc1cccc(NCCCCCCCCC)c1[N+](=O)[O-] | – | – | – | 73 | 78 | 75 | 68 | 82 | Toxic | – |
| – | – | CCCCCCNc1cccc(NCCCCCC)c1[N+](=O)[O-] | – | – | – | 81 | 82 | 84 | 81 | 82.2 | Non-toxic | – |

— ChEMBL document CHEMBL2346638, “Secondary amines containing one aromatic nitro group: preparation, nitrosation, sustained nitric oxide release, and the synergistic effects of released nitric oxide and an arginase inhibitor on vascular smooth muscle cell proliferation” (Bioorg Med Chem, 2013)
